# Source: PubChem
# PKA-R2B activ = activators of human PKA-R2B complex; P22694+P31323; PKA-R2B holoenzyme dissociation, Cy5-IP20 fluorescence polarization; R2B truncated from residue 108, S112A mutant; 0% DMSO only, 100% 113 µM cGMP; activation, % at 11.4 µM; 340,000 tested, 0.079% active; AID 504700;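 active = activation above a cutoff set at the mean over all compounds plus 3 SD, cut at about 18% in these data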;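 note: higher means more holoenzyme dissociation and a rise in polarization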
# PKA-R1A act = PKA-R1A complex activation. activation, % at 11.4 µM. PKA-R1A dissociation, Cy5-IP20 fluorescence polarization; scaled: DMSO 0%, 113 µM cGMP 100%. 340,000 tested, 0.083% active. AID 504707;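 active = percent activation above the mean of all tested compounds plus 3 SD, cut at about 19% in these data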;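 note: higher means more PKAc released from R1A so a rise in polarization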
# CXCR6 block = CXCR6 (human) receptor inhibition | CHO-K1 PathHunter CXCR6 beta-arrestin, luminescence | AID 602244 | 360,000 tested, 0.36% active | inhibition, % at 20 µM | O00574; in the data active = inhibition above about 34%, passing the limit was not always enough;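 note: antagonist mode with CXCL16 agonist at 10 nM final; 0% = 10 nM CXCL16 with DMSO and 100% = unstimulated wells without agonist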
# APJ antagonist = blocks the human apelin receptor APJ; AID 2521; 330,000 tested, 0.32% active; P35414; CHO-K1 APJ beta-arrestin complementation, luminescence; inhibition, % at 20 µM;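 active = inhibition above about 40% at 20 µM, limit read from the data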;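 note: cells challenged with 10 nM apelin-13 agonist together with compound; plate controls were apelin-13 plus DMSO wells for no effect and DMSO wells lacking apelin-13 for full effect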
# Target sequence (P35414 whole entry, looked up): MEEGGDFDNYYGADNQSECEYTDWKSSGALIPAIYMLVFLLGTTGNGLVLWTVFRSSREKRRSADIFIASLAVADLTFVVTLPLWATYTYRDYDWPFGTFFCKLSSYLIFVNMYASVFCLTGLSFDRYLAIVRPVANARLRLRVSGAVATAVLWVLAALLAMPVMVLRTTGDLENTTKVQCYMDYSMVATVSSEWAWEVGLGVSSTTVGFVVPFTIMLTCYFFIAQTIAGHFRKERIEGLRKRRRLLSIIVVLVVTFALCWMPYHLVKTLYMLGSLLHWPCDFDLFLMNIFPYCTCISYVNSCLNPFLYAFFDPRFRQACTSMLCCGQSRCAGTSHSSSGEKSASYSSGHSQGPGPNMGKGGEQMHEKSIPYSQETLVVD
# CCR6 antagonist = CCR6 (human) receptor antagonism; P51684; CHO-K1 CCR6 PathHunter beta-arrestin, luminescence, CCL20-stimulated; inhibition, % at 20 µM; 340,000 tested, 0.49% active; AID 493098;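 active = compounds whose inhibition of the agonist-driven luminescence signal at 20 µM reaches about 50%, limit read from the data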;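 note: cells stimulated with CCL20 at 14 nM final; plate controls were DMSO with CCL20 for no effect and DMSO without agonist for full effect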
# APJ ag = activates the human apelin receptor APJ; CHO-K1 APJ PathHunter beta-arrestin, luminescence; 0% DMSO wells, 100% apelin; activation, % at 20 µM; 330,000 tested, 0.11% active; AID 2520;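 active = activation more than six SD over the plate average, tested at 20 µM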;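 note: 0% = DMSO alone and 100% = apelin-13 at 10 nM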
#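 Material: CHO-K1 APJ beta-arrestin complementation cell line; Input: cell density 1000 per well; Incubation: compound stimulation 90 min at 25 °C, detection 60 min; Signal: luminescence from split beta-galactosidase complementation, Galacton Star/Emerald II substrate; Controls: DMSO-only wells as negative, 10 nM Apelin-13 as positive control.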
# R2B FP artifact = FP assay interference, PKA-R2B counter-screen | shares compounds with PKA-R2B activ | FP artifact counterscreen, fluorescence polarization | activation, % at 11.4 µM | 270 tested, 6% active | AID 504796; in the data active = activation above about 20%;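 note: Cy5 labelled IP20 peptide probe with compound but no PKA protein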
# PKA-R2B act conf = confirmation of human PKA-R2B complex activators; shares compounds with PKA-R2B activ; fluorescence polarization, activation; activation, % at 11.4 µM; 270 tested, 9% active; in the data active = activation above about 19%
# R1A FP artifact = FP assay interference, PKA-R1A counter-screen; shares compounds with PKA-R1A act; activation, % at 11.4 µM; Cy5-IP20 peptide alone, fluorescence polarization artifact counterscreen; 280 tested, 7% active; AID 504799;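 active = mean activation over triplicate runs exceeds the adjusted cutoff derived for the parent primary screen, cut at about 19% in these data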;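 note: no PKA protein present so any polarization rise reflects compound interference; 0% = tracer peptide mix alone and 100% = mix with added PKA catalytic subunit; higher means stronger polarization artifact and likely false positive in parent screen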
# PKA-R1A confirm = PKA-R1A complex activation, confirmation; shares compounds with PKA-R1A act; Cy5-IP20 fluorescence polarization, PKA-R1A holoenzyme dissociation; activation, % at 11.4 µM; 280 tested, 9% active;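 active = mean activation over replicate wells exceeds the adjusted hit threshold taken from the earlier primary screen, cut at about 20% in these data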;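 note: 0% = holoenzyme mix with DMSO only and 100% = cGMP-activated control wells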
# Active calls of the source: *; . = no result given. Only some compounds are listed: those with a hit (about 0.88% of all), similar ones and a draw of the others.
SMILES,PKA-R2B activ,PKA-R1A act,CXCR6 block,APJ antagonist,CCR6 antagonist,APJ ag,R2B FP artifact,PKA-R2B act conf,others
Cc1ccccc1N1CCN(S(=O)(=O)C[C@]23CCC(CC2NC(=O)[C@@H](N)CCS(C)(=O)=O)C3(C)C)CC1 (stereo not given in full),19*,10,3,-1,0,-4,2,-2,
CC1=[N+](C)c2ccc3ccccc3c2C1(C)C,19*,14,-1,-17,18,0,7,12,
COc1cc(NC(=O)CN(C)CCOc2ccccc2)c(C)cc1[N+](=O)[O-],8,4,2,5,1,-2,.,.,
NNC(=O)CSc1cccc2cccnc12,-1,10,-4,-15,-7,2,.,.,
Cc1cc(C)n2c(Nc3ccc4c(c3)OCCO4)c(CCc3ccccc3)nc2n1,.,.,-4,.,.,.,.,.,
COc1cc(C(=O)NC2CCN(CC(=O)NC3CCCCC3C)CC2)cc(OC)c1OC (stereo not given),18*,-4,2,12,10,-3,5,2,
O=C1CCCC/C1=C/Nc1ccc2c(c1)OCO2,-4,-1,-3,-5,-3,0,.,.,
O=C(CSC1=NCCS1)N1CCCC1,22*,-1,-3,2,-8,-4,2,-2,
O=C(NCc1nc2ccccc2[nH]1)C1=C[C@H](c2ccc(Br)cc2)C[C@H](OCc2ccc(CO)cc2)O1,26*,35*,4,-37,8,0,27*,22*,R1A FP artifact=27*;PKA-R1A confirm=27*
O=C1CCC/C1=C/Nc1cccc(F)c1,19*,-1,-1,2,-1,-2,5,5,
COc1cccc(C(C)(O)c2nc(-c3ccc(N(C)C)cc3)cs2)c1 (stereo not given),.,.,4,.,.,.,.,.,
O=C(c1ccc(OCC2CCCO2)cc1)N1CCN(c2ccccc2)CC1 (stereo not given),19*,4,-4,6,2,-4,3,5,
O=[N+]([O-])c1ccc(NCCCO)c(S(=O)(=O)N2CCOCC2)c1,-3,0,5,-10,1,-3,.,.,
Nc1nc(COc2ccc(Cl)cc2)cs1,-2,3,1,25,-11,-5,.,.,
COc1cc(-c2noc(CCCC(=O)NCc3ccccc3)n2)cc(OC)c1OC,0,1,0,-3,-5,1,.,.,
CC1Cc2ccccc2N1C(=S)NC(=O)c1ccc(Cl)cc1Cl (stereo not given),-3,-3,22,28,27,-2,.,.,
COc1cccc(Nc2nc(C(N)Cc3ccc(Cl)cc3)cs2)n1 (stereo not given),.,.,-11,.,.,.,.,.,
CC1CCN(S(=O)(=O)c2ccc(NC(=O)c3ccncc3)cc2)CC1,-2,-8,5,-7,6,7,.,.,
CCCC(=O)Nc1ncnc2c1ncn2[C@@H]1O[C@@H]2COP(=O)(O)O[C@H]2[C@H]1OC(=O)CCC,33*,41*,8,21,-5,-5,-1,34*,R1A FP artifact=-1;PKA-R1A confirm=37*
CC1=C/C(=C(\c2cc(C)c(O)c(Br)c2)c2ccccc2S(=O)(=O)O)C=C(Br)C1=O,40*,34*,31,19,59*,-5,59*,55*,R1A FP artifact=59*;PKA-R1A confirm=55*
CCc1noc(C)c1C(=O)N(CC)CC(=O)Nc1cc(Cl)ccc1C,1,19*,-3,-3,5,-1,.,.,R1A FP artifact=3;PKA-R1A confirm=3
Cc1ccc(C(NC(=O)N2CCOCC2)C(Cl)Cl)cc1F (stereo not given),22*,-11,1,-2,11,-2,5,5,
CC(C)OC(=O)CSc1nnc(-c2ccc(C(C)(C)C)cc2)n1N,19*,0,2,-2,2,-4,-1,3,
C/C(CCc1ccccc1)=N\NC(=S)NCCc1ccccc1,-7,0,26,6,40,-3,.,.,
O=C(COc1ccccc1Cl)NCc1ccncc1,6,0,10,-6,-3,6,.,.,
SMILES,PKA-R2B activ,PKA-R1A act,CXCR6 block,APJ antagonist,CCR6 antagonist,APJ ag,R2B FP artifact,PKA-R2B act conf,others
Cc1ccccc1-c1nnc(SCC(=O)NC2CCS(=O)(=O)C2)n1C (stereo not given),19*,9,-3,7,14,0,6,2,
CC(C)CSc1ccc(S(=O)(=O)NCC(=O)O)cc1[N+](=O)[O-],19*,0,-6,.,12,.,4,0,
Cc1cc(=O)n2[nH]c(NCc3ccccc3F)nc2n1,36*,30*,4,-10,-6,-3,34*,31*,R1A FP artifact=34*;PKA-R1A confirm=35*
O=C(Nc1ccc2oc(-c3cccnc3)nc2c1)c1cc2ccccc2o1,6,-2,0,4,-18,-1,.,.,
CCCc1cc(=O)n2[nH]c(NCc3c(F)cccc3Cl)nc2n1,32*,33*,5,-14,-11,-3,27*,20*,R1A FP artifact=27*;PKA-R1A confirm=28*
O=C(Cc1ccc(Cl)cc1Cl)NC1CCCCCC1,23*,10,2,-3,7,0,-4,-1,
Cc1cc(C)n2nc(SCC(=O)c3ccc[nH]3)nc2n1,-2,22*,4,1,5,1,.,.,R1A FP artifact=5;PKA-R1A confirm=2
Nc1ncnc2c1nc(Sc1ccc(Cl)cc1)n2[C@@H]1O[C@@H]2COP(=O)(O)O[C@H]2[C@H]1O,106*,107*,5,-1,5,2,4,101*,R1A FP artifact=4;PKA-R1A confirm=106*
CC(=O)NCCNc1nc2cc(-c3cccc(Cl)c3)sc2c(=O)n1C,.,.,-12,.,.,.,.,.,
O=C(CCC(=O)OCC(=O)c1ccc([N+](=O)[O-])cc1)Nc1ccccc1Cl,5,-1,-7,-58,-6,7,.,.,
COc1ccc(CN2CC[C@@H]3CN(C(C)=O)[C@H](c4ccccc4Br)C[C@@H]32)cc1,.,.,3,.,.,.,.,.,
CCOC(=O)C(=NCC1CCCO1)NNc1ccccc1Cl (stereo not given),-5,-12,-7,4,14,-8,.,.,
